Results published in ChEMBL document CHEMBL3596181, “Optimization of the anti-cancer activity of phosphatidylinositol-3 kinase pathway inhibitor PITENIN-1: switching a thiourea with 1,2,3-triazole” (Medchemcomm, 2014).
The source made the active and inactive calls. The calls are words filed in the database; no cut-off is given here.

Assays:
A2780 [1] = experiment: Cytotoxicity against human A2780 cells by […]; format: functional, cell-based
Procedure, shortened: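 Cells were exposed to inhibitors together with 1 μg/mL TRAIL for 24 hr. Viability was read by CellTiter-Glo assay.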

A2780 [2] = experiment: Cytotoxicity against human A2780 cells by ESI; format: functional, cell-based
[3] = Clearance in mouse liver microsomes; format: ADME; conditions: read-out: CLH
Procedure, shortened: (§1)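 Stability in mouse liver microsomes in vitro. Half-life (min) and intrinsic clearance (μL·min⁻¹·mg⁻¹) were determined.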

[4] = Half life in mouse liver microsomes; format: ADME; procedure, shortened: as §1
A2780 [5] = experiment: Antimigratory activity against human A2780 cells at 0.75 to 1.5 uM by wound healing assay; format: functional, cell-based
Procedure, shortened: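 Wound healing: A2780 monolayers were treated with inhibitors and then scratch-wounded. The cell-free area was photographed at set time points, and the open wound area was quantified.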

[6] = Inhibition of Akt in human A2780 cells assessed as inhibition of TORC1/p70S6K/S6 pathway at 0.3 to 50 uM after 7 hrs by Western blotting analysis; format: cell-based
Procedure, shortened: (§2)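 U87MG or A2780 cells were exposed to inhibitors for 7 hr. Lysates were Western blotted with phospho-S6 and total S6 antibodies.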

[7] = Clearance in mouse at 1 mg/kg, iv; format: ADME, organism-based; conditions: in vivo
[8] = Half life in mouse at 1 mg/kg, iv; format: ADME, organism-based; conditions: in vivo
T47D = experiment: Cytotoxicity against human T47D cells at 6.25 to 50 uM after 24 hrs by CellTitre-Glo assay; format: functional, cell-based
Procedure, shortened: (§3)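 Cells were treated with inhibitors alone for 24 hr. Viability was read by CellTiter-Glo luminescence.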

U-87 MG = experiment: Cytotoxicity against human U87MG cells at 6.25 to 50 uM after 24 hrs by CellTitre-Glo assay; format: functional, cell-based; conditions: U-87MG ATCC; procedure, shortened: as §3
[9] = target: RAC-alpha serine/threonine-protein kinase (Homo sapiens) (UniProt P31749); experiment: Inhibition of Akt PH domain (unknown origin) binding to PI(3,4)P2 at 100 uM by lipid overlay assay
Sequence of RAC-alpha serine/threonine-protein kinase (Homo sapiens) (P31749 whole entry, the tested form may be a part): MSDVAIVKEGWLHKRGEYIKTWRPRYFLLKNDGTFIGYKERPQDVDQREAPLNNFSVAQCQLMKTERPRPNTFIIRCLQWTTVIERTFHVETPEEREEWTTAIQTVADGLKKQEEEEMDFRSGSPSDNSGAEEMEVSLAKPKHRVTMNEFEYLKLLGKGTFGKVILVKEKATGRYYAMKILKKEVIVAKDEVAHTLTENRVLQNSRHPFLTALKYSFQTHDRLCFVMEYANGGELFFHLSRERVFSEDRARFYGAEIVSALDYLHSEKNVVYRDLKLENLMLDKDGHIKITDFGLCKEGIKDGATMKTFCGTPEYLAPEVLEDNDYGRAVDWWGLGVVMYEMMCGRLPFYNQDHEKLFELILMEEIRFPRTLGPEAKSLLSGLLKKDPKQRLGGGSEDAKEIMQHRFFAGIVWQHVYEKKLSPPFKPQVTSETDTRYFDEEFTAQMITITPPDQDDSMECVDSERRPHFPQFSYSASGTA
Procedure, shortened: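 Lipid overlay: AktPH domain binding to PI(3,4)P2 spotted on a […] membrane.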

A2780 [10] = experiment: Cytotoxicity against human A2780 cells at 6.25 to 50 uM after 24 hrs by CellTitre-Glo assay; format: functional, cell-based; procedure, shortened: as §3
[11] = Bioavailability in ip dosed mouse; format: ADME, organism-based; conditions: in vivo
Procedure, shortened: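 Bioavailability was calculated from intraperitoneal administration relative to an intravenous 1 mg/kg dose in mouse.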

[12] = Inhibition of Akt in human U87MG cells assessed as inhibition of TORC1/p70S6K/S6 pathway at 0.3 to 50 uM after 7 hrs by Western blotting analysis; format: cell-based; conditions: U-87MG ATCC; procedure, shortened: as §2

## Cc1cc(C)cc(C(=O)c2cn(-c3ccc([N+](=O)[O-])cc3O)nn2)c1
A2780 [1]
  EC50: 70.5 µmol
A2780 [2]
  EC50: 89.1 µmol

## O=C(NCc1cn(-c2cc(Cl)ccc2O)nn1)c1cc(C(F)(F)F)cc(C(F)(F)F)c1
A2780 [1]
  EC50: 14 µmol
A2780 [2]
  EC50: 16.2 µmol

## CC(C)c1ccc(C(=O)c2cn(-c3cc(Cl)ccc3O)nn2)cc1
A2780 [1]
  EC50: 41.6 µmol
A2780 [2]
  EC50: 64.1 µmol

## Cc1ccc(O)c(-n2cc(C(=O)c3ccc(C(C)C)cc3)nn2)c1
A2780 [1]
  EC50: > 100 µmol
A2780 [2]
  EC50: > 100 µmol

## Cc1cccc(O)c1-n1cc(C(=O)c2ccc(C(C)C)cc2)nn1
A2780 [1]
  EC50: > 100 µmol
A2780 [2]
  EC50: > 100 µmol

## Cc1cc(C)cc(C(=O)c2cn(-c3c(C)cccc3O)nn2)c1
A2780 [1]
  EC50: 98.4 µmol
A2780 [2]
  EC50: 104 µM

## Cc1cccc(O)c1-n1cc(C(=O)c2ccc3ccccc3c2)nn1
A2780 [1]
  EC50: 74.9 µmol
A2780 [2]
  EC50: 85.2 µmol

## Cc1cccc(O)c1-n1cc(C(=O)c2ccccc2)nn1
A2780 [1]
  EC50: 8 µmol
A2780 [2]
  EC50: 8.1 µmol

## Cc1cc(C)cc(C(=O)c2cn(-c3ccc(Cl)cc3O)nn2)c1
A2780 [1]
  EC50: 64.4 µmol
A2780 [2]
  EC50: > 100 µmol

## O=C(c1ccc2ccccc2c1)c1cn(-c2cc(Cl)ccc2O)nn1
A2780 [1]
  EC50: > 100 µmol
A2780 [2]
  EC50: > 100 µmol

## COc1ccc(Cl)cc1-n1cc(C(=O)c2ccccc2)nn1
A2780 [1]
  EC50: > 100 µmol
A2780 [2]
  EC50: > 100 µmol

## Cc1ccc(O)c(-n2cc(C(=O)c3ccccc3)nn2)c1
A2780 [1]
  EC50: > 100 µmol
A2780 [2]
  EC50: > 100 µmol

## Cc1ccc(O)c(-n2cc(C(=O)c3ccc4ccccc4c3)nn2)c1
A2780 [1]
  EC50: > 100 µmol
A2780 [2]
  EC50: > 100 µmol

## Cc1cc(C)cc(C(=O)c2cn(-c3cc(Cl)ccc3O)nn2)c1
A2780 [1]
  EC50: 30.6 µmol
A2780 [2]
  EC50: 57.8 µmol

## Cc1cc(C)cc(C(=O)NC(=S)Nc2cc([N+](=O)[O-])ccc2O)c1
[3]
  microsomal CLint: 1260 µL/min/mg
[4]
  half-life: 0.03 h

## O=C(c1cc(C(F)(F)F)cc(C(F)(F)F)c1)c1cn(-c2cc(Cl)ccc2O)nn1
A2780 [5]
  Activity: Active
[3]
  microsomal CLint: 19.4 µL/min/mg
[6]
  inhibition: Active
[7]
  clearance: 15.5 mL/min/kg
[4]
  half-life: 1.98 h
[8]
  half-life: 3.22 h
T47D
  Activity: Active
A2780 [1]
  EC50: 3.15 µmol
A2780 [2]
  EC50: 11.99 µmol
U-87 MG
  Activity: Active
[9]
  inhibition: Active
A2780 [10]
  Activity: Active
[11]
  bioavailability: 85.1%
[12]
  inhibition: Active

## O=C(c1ccccc1)c1cn(-c2ccc(Cl)cc2O)nn1
A2780 [1]
  EC50: 42.3 µmol
A2780 [2]
  EC50: 48.9 µmol

## O=C(c1ccccc1)c1cn(-c2cc(Cl)ccc2O)nn1
A2780 [1]
  EC50: 51.6 µmol
A2780 [2]
  EC50: 104 µM

## Cc1cc(C)cc(C(=O)c2cn(-c3cc(C)ccc3O)nn2)c1
A2780 [1]
  EC50: > 100 µmol
A2780 [2]
  EC50: > 100 µmol

## O=C(NC(=S)Nc1cc([N+](=O)[O-])cc(Cl)c1O)c1ccccc1
[9]
  inhibition: Active
